{"source": "ChEMBL document CHEMBL5214999", "about": "“Identification and Optimization of a Ligand-Efficient Benzoazepinone Bromodomain and Extra Terminal (BET) Family Acetyl-Lysine Mimetic into the Oral Candidate Quality Molecule I-BET432” (J Med Chem, 2022)", "key": {"[1]": {"test": "Intrinsic clearance in dog hepatocytes incubated upto 45 mins by LC-MS/MS analysis", "type": "ADME, cell-based, Canis lupus familiaris, Hepatocyte", "settings": "0.75 h"}, "[2]": {"test": "Solubility of the compound at pH 6.5 in fast state simulated intestinal fluid incubated for 16 hrs by HPLC analysis", "type": "physicochemical", "settings": "fasted state simulated intestinal fluid"}, "[3]": {"test": "Half-life in Beagle dog at 1.5 mg/kg, po or 0.5 mg/kg, iv measured upto 24 hrs by LC-MS/MS analysis", "type": "ADME, organism-based, Canis lupus familiaris", "settings": "in vivo", "in_short": "(§1)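 Male Wistar Han rats and beagle dogs were dosed iv as a 1 h infusion in DMSO with 10% (w/v) Kleptose HPB in saline (2%:98% or 5%:95% v/v). Oral doses were given in 1% (w/v) methylcellulose (400 cps) aqueous suspension. Oral values are means of n = 3 and iv values n = 1 unless otherwise noted.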"}, "[4]": {"target": "T1, Bromodomain-containing protein 4 (Homo sapiens, UniProt O60885)", "test": "Inhibition of BRD4 BD1 (unknown origin) measured by TR-FRET assay"}, "[5]": {"test": "Volume of distribution at steady state in Beagle dog at 1.5 mg/kg, po or 0.5 mg/kg, iv measured upto 24 hrs by LC-MS/MS analysis", "type": "ADME, organism-based, Canis lupus familiaris", "settings": "in vivo, read-out: Vdss", "in_short": "as §1"}, "[6]": {"target": "T2, Transcription intermediary factor 1-alpha (Homo sapiens, UniProt O15164)", "T2 sequence (O15164 whole entry)": "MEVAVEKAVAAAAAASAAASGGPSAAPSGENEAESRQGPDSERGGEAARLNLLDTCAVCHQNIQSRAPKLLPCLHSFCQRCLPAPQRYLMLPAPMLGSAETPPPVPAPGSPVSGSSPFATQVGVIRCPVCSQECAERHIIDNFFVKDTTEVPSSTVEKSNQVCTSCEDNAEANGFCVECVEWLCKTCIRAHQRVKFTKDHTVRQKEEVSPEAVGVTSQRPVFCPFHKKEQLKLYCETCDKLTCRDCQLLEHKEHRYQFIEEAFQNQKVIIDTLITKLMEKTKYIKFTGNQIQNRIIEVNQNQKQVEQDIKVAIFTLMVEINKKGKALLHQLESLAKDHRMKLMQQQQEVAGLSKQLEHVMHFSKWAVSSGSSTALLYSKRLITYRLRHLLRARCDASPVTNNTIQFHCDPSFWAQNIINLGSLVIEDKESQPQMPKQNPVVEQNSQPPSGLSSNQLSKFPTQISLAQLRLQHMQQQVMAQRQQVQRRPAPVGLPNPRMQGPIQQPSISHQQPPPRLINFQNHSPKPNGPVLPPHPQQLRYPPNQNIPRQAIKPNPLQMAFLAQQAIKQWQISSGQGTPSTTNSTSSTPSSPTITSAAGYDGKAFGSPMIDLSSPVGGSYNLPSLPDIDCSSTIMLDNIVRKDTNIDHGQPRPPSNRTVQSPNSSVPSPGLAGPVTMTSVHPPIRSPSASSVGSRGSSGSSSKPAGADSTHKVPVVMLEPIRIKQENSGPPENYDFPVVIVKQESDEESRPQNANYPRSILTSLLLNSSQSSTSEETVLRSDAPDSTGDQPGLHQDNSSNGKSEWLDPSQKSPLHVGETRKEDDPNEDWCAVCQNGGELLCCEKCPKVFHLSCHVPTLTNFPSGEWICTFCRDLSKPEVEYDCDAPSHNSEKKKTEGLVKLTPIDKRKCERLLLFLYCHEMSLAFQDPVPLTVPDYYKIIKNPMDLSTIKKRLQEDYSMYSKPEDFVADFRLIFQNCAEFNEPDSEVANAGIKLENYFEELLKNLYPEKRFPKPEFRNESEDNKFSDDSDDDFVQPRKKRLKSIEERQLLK", "test": "Binding affinity to human TRIM24 bromodomain by BROMOscan method"}, "[7]": {"test": "Unbound clearance in Wistar Han rat blood at 3 mg/kg, po or 1 mg/kg, iv measured upto 24 hrs by LC-MS/MS analysis", "type": "ADME, organism-based", "settings": "in vivo", "in_short": "as §1"}, "[8]": {"test": "Half-life in Wistar Han rat at 3 mg/kg, po or 1 mg/kg, iv measured upto 24 hrs by LC-MS/MS analysis", "type": "ADME, organism-based", "settings": "in vivo", "in_short": "as §1"}, "[9]": {"test": "Artificial membrane permeability of the compound", "type": "ADME", "settings": "PAMPA; read-out: permeability"}, "[10]": {"test": "Unbound volume of distribution at steady state in Beagle dog at 1.5 mg/kg, po or 0.5 mg/kg, iv measured upto 24 hrs by LC-MS/MS analysis", "type": "ADME, organism-based, Canis lupus familiaris", "settings": "in vivo", "in_short": "as §1"}, "[11]": {"test": "Clearance in Beagle dog blood at 1.5 mg/kg, po or 0.5 mg/kg, iv measured upto 24 hrs by LC-MS/MS analysis", "type": "ADME, organism-based, Canis lupus familiaris", "settings": "whole blood", "in_short": "as §1"}, "[12]": {"test": "Intrinsic clearance in rat hepatocytes after 60 mins by LC-MS/MS analysis", "type": "ADME, cell-based, Hepatocyte", "settings": "1 h"}, "[13]": {"target": "Cytochrome P450 3A4 (Homo sapiens, UniProt P08684)", "sequence (P08684 whole entry)": "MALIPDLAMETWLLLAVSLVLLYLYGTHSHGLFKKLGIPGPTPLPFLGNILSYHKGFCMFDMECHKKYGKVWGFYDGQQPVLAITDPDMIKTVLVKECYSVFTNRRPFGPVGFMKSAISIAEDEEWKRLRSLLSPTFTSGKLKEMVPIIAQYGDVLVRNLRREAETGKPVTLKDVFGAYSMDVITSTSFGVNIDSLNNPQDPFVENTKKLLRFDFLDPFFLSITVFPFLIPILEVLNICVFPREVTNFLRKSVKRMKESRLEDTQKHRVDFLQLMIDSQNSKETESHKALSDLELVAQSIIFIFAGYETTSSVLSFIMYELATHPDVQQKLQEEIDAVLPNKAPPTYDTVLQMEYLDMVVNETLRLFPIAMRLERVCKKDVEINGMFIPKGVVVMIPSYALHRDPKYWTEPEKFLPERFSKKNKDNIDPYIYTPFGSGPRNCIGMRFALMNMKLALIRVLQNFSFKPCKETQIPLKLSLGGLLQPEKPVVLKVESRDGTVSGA", "test": "Inhibition of CYP3A4 (unknown origin)", "type": "ADME"}, "[14]": {"test": "Intrinsic clearance in human hepatocytes measured after 120 mins by LC-MS/MS analysis", "type": "ADME, cell-based, Hepatocyte", "settings": "2 h"}, "[15]": {"test": "Unbound volume of distribution at steady state in Wistar Han rat at 3 mg/kg, po or 1 mg/kg, iv measured upto 24 hrs by LC-MS/MS analysis", "type": "ADME, organism-based", "settings": "in vivo", "in_short": "as §1"}, "[16]": {"target": "T1, Bromodomain-containing protein 4", "test": "Inhibition of BRD4 BD2 (unknown origin) measured by TR-FRET assay"}, "[17]": {"test": "Unbound clearance in Beagle dog blood at 1.5 mg/kg, po or 0.5 mg/kg, iv measured upto 24 hrs by LC-MS/MS analysis", "type": "ADME, organism-based, Canis lupus familiaris", "settings": "in vivo", "in_short": "as §1"}, "[18]": {"test": "Unbound fraction in Beagle dog at 1.5 mg/kg, po or 0.5 mg/kg, iv measured upto 24 hrs by LC-MS/MS analysis", "type": "ADME, organism-based, Canis lupus familiaris", "settings": "in vivo"}, "[19]": {"test": "Clearance in Wistar Han rat blood at 3 mg/kg, po or 1 mg/kg, iv measured upto 24 hrs by LC-MS/MS analysis", "type": "ADME, organism-based", "settings": "whole blood", "in_short": "as §1"}, "[20]": {"target": "Voltage-gated inwardly rectifying potassium channel KCNH2 (Homo sapiens, UniProt Q12809)", "sequence (Q12809 whole entry)": "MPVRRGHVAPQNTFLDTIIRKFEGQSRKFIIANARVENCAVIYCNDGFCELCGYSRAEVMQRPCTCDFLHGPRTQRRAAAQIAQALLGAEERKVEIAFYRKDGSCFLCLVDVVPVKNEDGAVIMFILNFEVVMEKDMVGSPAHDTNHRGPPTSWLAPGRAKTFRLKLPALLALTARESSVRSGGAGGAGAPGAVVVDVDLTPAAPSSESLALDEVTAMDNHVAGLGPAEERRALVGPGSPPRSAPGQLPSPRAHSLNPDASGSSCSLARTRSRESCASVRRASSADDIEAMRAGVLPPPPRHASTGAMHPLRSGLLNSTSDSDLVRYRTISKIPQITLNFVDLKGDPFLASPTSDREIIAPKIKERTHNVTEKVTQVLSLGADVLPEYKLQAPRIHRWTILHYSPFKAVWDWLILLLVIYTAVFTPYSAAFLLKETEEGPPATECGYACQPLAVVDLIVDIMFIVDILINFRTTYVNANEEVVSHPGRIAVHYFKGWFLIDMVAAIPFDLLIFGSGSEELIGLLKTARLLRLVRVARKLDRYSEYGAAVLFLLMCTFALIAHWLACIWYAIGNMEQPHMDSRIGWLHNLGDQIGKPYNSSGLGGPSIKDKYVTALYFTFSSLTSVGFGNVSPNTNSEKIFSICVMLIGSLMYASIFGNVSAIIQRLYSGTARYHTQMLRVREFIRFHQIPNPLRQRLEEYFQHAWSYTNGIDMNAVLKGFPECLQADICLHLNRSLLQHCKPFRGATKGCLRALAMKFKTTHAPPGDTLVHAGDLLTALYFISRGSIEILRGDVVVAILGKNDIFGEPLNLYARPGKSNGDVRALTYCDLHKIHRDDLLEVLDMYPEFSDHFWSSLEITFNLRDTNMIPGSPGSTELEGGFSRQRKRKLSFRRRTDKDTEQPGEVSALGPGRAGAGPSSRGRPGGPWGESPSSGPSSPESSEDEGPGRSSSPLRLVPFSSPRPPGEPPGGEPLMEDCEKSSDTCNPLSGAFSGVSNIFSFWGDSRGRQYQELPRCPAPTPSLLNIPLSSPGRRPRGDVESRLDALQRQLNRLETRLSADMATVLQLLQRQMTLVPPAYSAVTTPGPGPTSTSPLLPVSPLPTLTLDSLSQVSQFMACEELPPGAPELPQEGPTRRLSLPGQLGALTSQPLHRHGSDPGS", "test": "Inhibition of hERG", "type": "toxicity"}, "[21]": {"test": "Oral bioavailability in Beagle dog at 1.5 mg/kg measured upto 24 hrs by LC-MS/MS analysis", "type": "ADME, organism-based, Canis lupus familiaris", "settings": "in vivo", "in_short": "as §1"}, "[22]": {"test": "Unbound fraction in Wistar Han rat at 3 mg/kg, po or 1 mg/kg, iv measured upto 24 hrs by LC-MS/MS analysis", "type": "ADME, organism-based", "settings": "in vivo"}, "[23]": {"test": "Volume of distribution at steady state in Wistar Han rat at 3 mg/kg, po or 1 mg/kg, iv measured upto 24 hrs by LC-MS/MS analysis", "type": "ADME, organism-based", "settings": "in vivo, read-out: Vdss", "in_short": "as §1"}, "[24]": {"target": "C-C motif chemokine 2 (Homo sapiens, UniProt P13500)", "sequence (P13500 whole entry)": "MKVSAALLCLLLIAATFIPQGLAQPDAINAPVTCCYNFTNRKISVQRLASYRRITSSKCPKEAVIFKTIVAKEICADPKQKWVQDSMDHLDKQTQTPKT", "test": "Inhibition of MCP-1 in LPS-stimulated human whole blood incubate for 24 hrs by immuno assay", "type": "tissue-based"}, "[25]": {"test": "Stability of compound in simulated gastric fluid assessed as half-life at pH 6 to 10 in presence of hydrogen peroxide", "type": "ADME", "in_short": "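The compound was held at 40 °C in pH 10 medium, pH 6 medium and simulated gastric fluid, each with and without hydrogen peroxide as oxidant, and degradation was monitored.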"}, "[26]": {"test": "Lipophilicity, logD of compound at pH 7.4 by Chromatography", "type": "physicochemical", "settings": "buffer"}, "[27]": {"test": "Oral bioavailability in Wistar Han rat at 3 mg/kg measured upto 24 hrs by LC-MS/MS analysis", "type": "ADME, organism-based", "settings": "in vivo", "in_short": "as §1"}}}
{"smiles": "C[C@H]1C(=O)N(C)C=C(c2cnn(C)c2)c2cc([C@@H](O)CO)ccc21", "values": [{"measurement": "CLH", "setting": "[1]", "result": "< 0.65", "unit": "mL/min/g"}, {"measurement": "solubility at 16 h", "setting": "[2]", "result": "> 1000", "unit": "µg/mL"}, {"measurement": "half-life", "setting": "[3]", "result": 84, "unit": "min"}, {"measurement": "IC50", "setting": "[4]", "result": 31.6, "unit": "nM"}, {"measurement": "Vd", "setting": "[5]", "result": 2.7, "unit": "L/kg"}, {"measurement": "Kd", "setting": "[6]", "result": 1260, "unit": "nM"}, {"measurement": "CL free", "setting": "[7]", "result": 38, "unit": "mL/min/kg"}, {"measurement": "half-life", "setting": "[8]", "result": 44.4, "unit": "min"}, {"measurement": "Papp", "setting": "[9]", "result": 3.1, "unit": "×10⁻⁶ cm/s"}, {"measurement": "Vduss", "setting": "[10]", "result": 5.7, "unit": "L/kg"}, {"measurement": "clearance", "setting": "[11]", "result": 28, "unit": "mL/min/kg"}, {"measurement": "CLH", "setting": "[12]", "result": "< 0.8", "unit": "mL/min/g"}, {"measurement": "IC50", "setting": "[13]", "result": "> 39.8", "unit": "µM"}, {"measurement": "CLH", "setting": "[14]", "result": "< 0.45", "unit": "mL/min/g"}, {"measurement": "Vduss", "setting": "[15]", "result": 1.9, "unit": "L/kg"}, {"measurement": "IC50", "setting": "[16]", "result": 63.1, "unit": "nM"}, {"measurement": "CL free", "setting": "[17]", "result": 60, "unit": "mL/min/kg"}, {"measurement": "Fu", "setting": "[18]", "result": 0.47}, {"measurement": "clearance", "setting": "[19]", "result": 26, "unit": "mL/min/kg"}, {"measurement": "IC50", "setting": "[20]", "result": "> 50.1", "unit": "µM"}, {"measurement": "bioavailability", "setting": "[21]", "result": 79, "unit": "%"}, {"measurement": "Fu", "setting": "[22]", "result": 0.68}, {"measurement": "Vd", "setting": "[23]", "result": 1.3, "unit": "L/kg"}, {"measurement": "IC50", "setting": "[24]", "result": 39.8, "unit": "nM"}, {"measurement": "half-life", "setting": "[25]", "result": "> 41.7", "unit": "days"}, {"measurement": "chromatographic logD", "setting": "[26]", "result": 1.3}, {"measurement": "bioavailability", "setting": "[27]", "result": 67, "unit": "%"}]}
